Reference: ChEMBL document CHEMBL3091355, “Designing and synthesis of novel antimicrobial heterocyclic analogs of fatty acids” (2013)
Converted amounts (≈) assume the structure as drawn.

Legend:
Assay type in all cases: functional
[1] = system: Nakaseomyces glabratus; test: Antifungal activity against Candida glabrata after 20 hrs by agar dilution method
[2] = system: Escherichia coli; test: Antibacterial activity against Escherichia coli ATCC 25922 after 24 hrs by broth micro dilution method; conditions: ATCC 25922, 24 h
In short: (§1)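 MIC by broth microdilution; growth read visually and spectrophotometrically. MIC taken as the lowest concentration giving complete inhibition of bacterial growth.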

[3] = system: Staphylococcus aureus; test: Antibacterial activity against Staphylococcus aureus after 24 hrs by disc diffusion method
In short: (§2)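 Disk diffusion on agar; activity measured as the halo zone of inhibition around the disk.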

[4] = system: Staphylococcus aureus; test: Bactericidal activity against Staphylococcus aureus after 18 to 24 hrs; conditions: read-out: MBC99.9
In short: (§3)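 MBC taken as the lowest concentration that killed the bacteria completely.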

[5] = system: Staphylococcus aureus; test: Antibacterial activity against Staphylococcus aureus after 24 hrs by broth micro dilution method; in short: as §1
[6] = system: Candida tropicalis; test: Antifungal activity against Candida tropicalis clinical isolate after 20 hrs by agar dilution method
[7] = system: Candida parapsilosis; test: Antifungal activity against Candida parapsilosis clinical isolate after 20 hrs by agar dilution method; conditions: Lodderomyces parapsilosis
[8] = system: Candida dubliniensis; test: Antifungal activity against Candida dubliniensis after 20 hrs by agar dilution method
[9] = system: Escherichia coli; test: Antibacterial activity against Escherichia coli ATCC 25922 after 24 hrs by disc diffusion method; in short: as §2
[10] = system: Streptococcus pyogenes; test: Antibacterial activity against Streptococcus pyogenes clinical isolate after 24 hrs by disc diffusion method
[11] = system: Streptococcus pyogenes; test: Bactericidal activity against Streptococcus pyogenes clinical isolate after 18 to 24 hrs; conditions: read-out: MBC99.9
[12] = system: Candida parapsilosis; test: Antifungal activity against Candida parapsilosis after 20 hrs by agar dilution method; conditions: Lodderomyces parapsilosis
[13] = system: Candida albicans; test: Antifungal activity against fluconazole, itraconazole-resistant Candida albicans clinical isolate after 20 hrs by agar dilution method
In short: (§4)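 Clinical Candida isolates purified and subcultured on SC, SCC and PDA media before testing. Compounds were dissolved in DMSO as a stock, then diluted into solid PDA medium to final concentrations of 0.0312 to 256.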

[14] = system: Klebsiella pneumoniae; test: Antibacterial activity against Klebsiella pneumoniae clinical isolate after 24 hrs by disc diffusion method
[15] = system: Escherichia coli; test: Bactericidal activity against Escherichia coli ATCC 25922 after 18 to 24 hrs; conditions: read-out: MBC99.9; in short: as §3
[16] = system: Candida tropicalis; test: Fungicidal activity against Candida tropicalis clinical isolate by micro dilution method
[17] = system: Pseudomonas aeruginosa; test: Antibacterial activity against Pseudomonas aeruginosa ATCC 27853 after 24 hrs by broth micro dilution method; conditions: ATCC 27853, 24 h; in short: as §1
[18] = system: Pichia kudriavzevii; test: Antifungal activity against Candida krusei after 20 hrs by agar dilution method
[19] = system: Candida albicans; test: Antifungal activity against Candida albicans after 20 hrs by agar dilution method; in short: as §4
[20] = system: Candida parapsilosis; test: Fungicidal activity against Candida parapsilosis clinical isolate by micro dilution method; conditions: Lodderomyces parapsilosis
[21] = system: Candida albicans; test: Fungicidal activity against Candida albicans clinical isolate by micro dilution method
[22] = system: Streptococcus pyogenes; test: Antibacterial activity against Streptococcus pyogenes clinical isolate after 24 hrs by broth micro dilution method
[23] = system: Candida dubliniensis; test: Fungicidal activity against Candida dubliniensis by micro dilution method
[24] = system: Pseudomonas aeruginosa; test: Bactericidal activity against Pseudomonas aeruginosa ATCC 27853 after 18 to 24 hrs; conditions: read-out: MBC99.9; in short: as §3
[25] = system: Candida albicans; test: Fungicidal activity against Candida albicans by micro dilution method
[26] = system: Nakaseomyces glabratus; test: Fungicidal activity against Candida glabrata by micro dilution method
[27] = system: Candida tropicalis; test: Antifungal activity against fluconazole, itraconazole-resistant Candida tropicalis clinical isolate after 20 hrs by agar dilution method; in short: as §4
[28] = system: Klebsiella pneumoniae; test: Bactericidal activity against Klebsiella pneumoniae clinical isolate after 18 to 24 hrs; conditions: read-out: MBC99.9
[29] = system: Candida tropicalis; test: Fungicidal activity against Candida tropicalis by micro dilution method
[30] = system: Pichia kudriavzevii; test: Fungicidal activity against Candida krusei by micro dilution method
[31] = system: Candida albicans; test: Antifungal activity against Candida albicans clinical isolate after 20 hrs by agar dilution method
[32] = system: Candida parapsilosis; test: Fungicidal activity against Candida parapsilosis by micro dilution method; conditions: Lodderomyces parapsilosis
[33] = system: Candida tropicalis; test: Antifungal activity against Candida tropicalis after 20 hrs by agar dilution method
[34] = system: Klebsiella pneumoniae; test: Antibacterial activity against Klebsiella pneumoniae clinical isolate after 24 hrs by broth micro dilution method
[35] = system: Pseudomonas aeruginosa; test: Antibacterial activity against Pseudomonas aeruginosa ATCC 27853 after 24 hrs by disc diffusion method; in short: as §2

CCCCCC1C(CCC)=NOC1CC[C@H](O)CCCCCCCC(=O)OC (stereo partly drawn)
MIC90 [1]: 64 µg/mL (≈ 161 µM)
MIC [2]: 25 µg/mL (≈ 62.9 µM)
diameter of the inhibition zone (DIZ) [3]: 20.8 mm
MBC [4]: 100 µg/mL (≈ 252 µM)
MIC [5]: 25 µg/mL (≈ 62.9 µM)
MIC90 [6]: 64 µg/mL (≈ 161 µM)
MIC90 [7]: 128 µg/mL (≈ 322 µM)
MIC90 [8]: 128 µg/mL (≈ 322 µM)
diameter of the inhibition zone (DIZ) [9]: 26.5 mm
diameter of the inhibition zone (DIZ) [10]: 22.4 mm
MBC [11]: 50 µg/mL (≈ 126 µM)
MIC90 [12]: 32 µg/mL (≈ 80.5 µM)
MIC90 [13]: > 256 µg/mL
diameter of the inhibition zone (DIZ) [14]: 18.9 mm
MBC [15]: 100 µg/mL (≈ 252 µM)
MFC [16]: > 128 µg/mL
MIC [17]: 50 µg/mL (≈ 126 µM)
MIC90 [18]: 128 µg/mL (≈ 322 µM)
MIC90 [19]: 128 µg/mL (≈ 322 µM)
MFC [20]: > 256 µg/mL
MFC [21]: 256 µg/mL (≈ 644 µM)
MIC [22]: 25 µg/mL (≈ 62.9 µM)
MFC [23]: > 256 µg/mL
MBC [24]: 100 µg/mL (≈ 252 µM)
MFC [25]: > 256 µg/mL
MFC [26]: 128 µg/mL (≈ 322 µM)
MIC90 [27]: > 256 µg/mL
MBC [28]: 100 µg/mL (≈ 252 µM)
MFC [29]: > 256 µg/mL
MFC [30]: > 256 µg/mL
MIC90 [31]: 64 µg/mL (≈ 161 µM)
MFC [32]: > 256 µg/mL
MIC90 [33]: 128 µg/mL (≈ 322 µM)
MIC [34]: 25 µg/mL (≈ 62.9 µM)
diameter of the inhibition zone (DIZ) [35]: 31.8 mm

O=C(O)c1cn(C2CC2)c2cc(N3CCNCC3)c(F)cc2c1=O [CIPROFLOXACIN]
diameter of the inhibition zone (DIZ) [3]: 22 mm
diameter of the inhibition zone (DIZ) [9]: 27 mm
diameter of the inhibition zone (DIZ) [35]: 32 mm

OC(Cn1cncn1)(Cn1cncn1)c1ccc(F)cc1F [FLUCONAZOLE]
MIC90 [1]: 8 µg/mL (≈ 26.1 µM)
MIC90 [6]: 16 µg/mL (≈ 52.2 µM)
MIC90 [7]: 0.5 µg/mL (≈ 1.63 µM)
MIC90 [8]: 2 µg/mL (≈ 6.53 µM)
MIC90 [12]: 4 µg/mL (≈ 13.1 µM)
MFC [16]: 256 µg/mL (≈ 836 µM)
MIC90 [18]: 32 µg/mL (≈ 104 µM)
MIC90 [19]: > 256 µg/mL
MFC [20]: 1 µg/mL (≈ 3.27 µM)
MFC [21]: > 256 µg/mL
MFC [23]: > 256 µg/mL
MFC [25]: > 256 µg/mL
MFC [26]: 128 µg/mL (≈ 418 µM)
MFC [29]: 256 µg/mL (≈ 836 µM)
MFC [30]: > 256 µg/mL
MIC90 [31]: 8 µg/mL (≈ 26.1 µM)
MFC [32]: 32 µg/mL (≈ 104 µM)
MIC90 [33]: 32 µg/mL (≈ 104 µM)

CCC(C)n1ncn(-c2ccc(N3CCN(c4ccc(OCC5COC(Cn6cncn6)(c6ccc(Cl)cc6Cl)O5)cc4)CC3)cc2)c1=O (stereo not drawn) [ITRACONAZOLE]
MIC90 [1]: 0.12 µg/mL (≈ 0.17 µM)
MIC90 [6]: 1 µg/mL (≈ 1.42 µM)
MIC90 [7]: 0.25 µg/mL (≈ 0.354 µM)
MIC90 [8]: > 256 µg/mL
MIC90 [12]: 0.6 µg/mL (≈ 0.85 µM)
MFC [16]: > 256 µg/mL
MIC90 [18]: 0.6 µg/mL (≈ 0.85 µM)
MIC90 [19]: > 256 µg/mL
MFC [21]: > 256 µg/mL
MFC [23]: > 256 µg/mL
MFC [25]: > 256 µg/mL
MFC [26]: > 256 µg/mL
MFC [29]: > 256 µg/mL
MFC [30]: 0.12 µg/mL (≈ 0.17 µM)
MIC90 [31]: 0.12 µg/mL (≈ 0.17 µM)
MFC [32]: 0.5 µg/mL (≈ 0.709 µM)
MIC90 [33]: > 256 µg/mL
